Source: ChEMBL document CHEMBL1152267, “Peptides based on CcdB protein as novel inhibitors of bacterial topoisomerases” (Bioorg Med Chem Lett, 2008)
Active and inactive are the calls of the source. The calls are words filed in the database; no cut-off is given here.

How the values were obtained:
Escherichia coli [1] = assay: Inhibition of Escherichia coli DNA-gyrase assessed as DNA supercoiling activity
Procedure, shortened: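 Peptide titrated into a fixed amount of enzyme and DNA. Gyrase at 3.4 nM with relaxed DNA substrate (500 ng), 37 °C for 1 h, which fully negatively supercoils the substrate without inhibitor. Value is IC100, the lowest peptide concentration giving complete inhibition of supercoiling.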

Escherichia coli [2] = assay: Inhibition of Escherichia coli topoisomerase 4 assessed as DNA relaxation activity
Procedure, shortened: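 ATP-dependent relaxation assay. Topo IV at 5 nM with supercoiled DNA (400 ng) at 37 °C, with peptide titrated at fixed enzyme and DNA. Value is IC100, the minimum concentration completely inhibiting relaxation.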

Compound	Activity (Escherichia coli [1])	Activity (Escherichia coli [2])	IC100 (Escherichia coli [2]) [µM]	IC100 (Escherichia coli [1]) [µM]
CC[C@H](C)[C@H](NC(=O)CNC(=O)[C@H](Cc1c[nH]c2ccccc12)NC(=O)[C@H](Cc1ccccc1)NC(=O)[C@H](CCSC)NC(=O)[C@H](CC(C)C)NC(=O)[C@H](CC(N)=O)NC(=O)[C@@H](NC(=O)[C@H](C)NC(=O)[C@H](CC(N)=O)NC(=O)[C@H](CCCCN)NC(=O)[C@@H](NC(=O)[C@H](CC(=O)O)NC(=O)[C@H](CC(N)=O)NC(=O)[C@H](CCC(=O)O)NC(=O)[C@H](CCCNC(=N)N)NC(=O)[C@H](Cc1cnc[nH]1)NC(=O)[C@H](CO)NC(=O)[C@H](CC(C)C)NC(=O)[C@H](CC(=O)O)NC(=O)[C@H](C)NC(=O)[C@@H](NC(=O)[C@H](CCC(=O)O)NC(=O)[C@H](CCC(=O)O)NC(=O)CNC(=O)[C@@H](NC(=O)[C@@H](NC(=O)[C@H](CO)NC(=O)[C@@H](NC(=O)[C@@H]1CCCN1C(=O)[C@@H](NC(=O)[C@H](CO)NC(=O)[C@H](C)NC(=O)[C@@H](N)CCSC)C(C)C)C(C)C)C(C)C)[C@@H](C)CC)C(C)C)[C@@H](C)CC)[C@@H](C)CC)C(=O)O	inactive	inactive	–	–
CC[C@H](C)[C@H](NC(=O)[C@H](CCC(=O)O)NC(=O)[C@H](Cc1c[nH]c2ccccc12)NC(=O)[C@H](Cc1ccccc1)NC(=O)[C@H](CCSC)NC(=O)[C@H](CC(C)C)NC(=O)[C@H](CC(N)=O)NC(=O)[C@@H](NC(=O)[C@H](C)NC(=O)[C@H](CC(N)=O)NC(=O)[C@H](CCCCN)NC(=O)[C@@H](NC(=O)[C@H](CC(=O)O)NC(=O)[C@H](CC(N)=O)NC(=O)[C@H](CCC(=O)O)NC(=O)[C@H](CCCNC(=N)N)NC(=O)[C@H](Cc1cnc[nH]1)NC(=O)[C@H](CO)NC(=O)CCCCCNC(=O)[C@H](CC(C)C)NC(=O)[C@H](CCC(=O)O)NC(=O)[C@H](CCCNC(=N)N)NC(=O)[C@H](CO)NC(=O)[C@@H](NC(=O)[C@H](CCCCN)NC(=O)[C@H](CC(=O)O)NC(=O)[C@H](CO)NC(=O)[C@H](CC(C)C)NC(=O)[C@H](CC(C)C)NC(=O)[C@H](CCCNC(=N)N)NC(=O)CCCCCNC(=O)[C@H](CCCCN)NC(=O)[C@H](Cc1ccc(O)cc1)NC(=O)[C@@H](NC(=O)[C@H](Cc1ccc(O)cc1)NC(=O)[C@@H](NC(=O)[C@H](CCCCN)NC(=O)[C@H](Cc1ccccc1)NC(=O)[C@H](CCC(N)=O)NC(=O)[C@@H](N)CCSC)C(C)C)[C@@H](C)O)C(C)C)[C@@H](C)CC)[C@@H](C)CC)C(=O)O	inactive	–	5	–
CC[C@H](C)[C@H](NC(=O)CNC(=O)[C@H](Cc1c[nH]c2ccccc12)NC(=O)[C@H](Cc1ccccc1)NC(=O)[C@H](CCSC)NC(=O)[C@H](CC(C)C)NC(=O)[C@H](CC(N)=O)NC(=O)[C@@H](NC(=O)[C@H](C)NC(=O)[C@H](CC(N)=O)NC(=O)[C@H](CCCCN)NC(=O)[C@@H](NC(=O)[C@H](CC(=O)O)NC(=O)[C@H](CC(N)=O)NC(=O)[C@H](CCC(=O)O)NC(=O)[C@H](CCCNC(=N)N)NC(=O)[C@H](Cc1cnc[nH]1)NC(=O)[C@@H](N)CO)[C@@H](C)CC)[C@@H](C)CC)C(=O)O	–	–	15	60
CC[C@H](C)[C@H](NC(=O)CNC(=O)[C@H](Cc1c[nH]c2ccccc12)NC(=O)[C@H](Cc1ccccc1)NC(=O)[C@H](CCSC)NC(=O)[C@H](CC(C)C)NC(=O)[C@H](CC(N)=O)NC(=O)[C@@H](NC(=O)[C@H](C)NC(=O)[C@H](CC(N)=O)NC(=O)[C@H](CCCCN)NC(=O)[C@@H](NC(=O)[C@H](CC(=O)O)NC(=O)[C@H](CC(N)=O)NC(=O)[C@H](CCC(=O)O)NC(=O)[C@H](CCCNC(=N)N)NC(=O)[C@H](Cc1cnc[nH]1)NC(=O)[C@H](CO)NC(=O)CCCCCNC(=O)[C@H](CCCCN)NC(=O)[C@H](Cc1ccc(O)cc1)NC(=O)[C@@H](NC(=O)[C@H](Cc1ccc(O)cc1)NC(=O)[C@@H](NC(=O)[C@H](CCCCN)NC(=O)[C@H](Cc1ccccc1)NC(=O)[C@H](CCC(N)=O)NC(=O)[C@@H](N)CCSC)C(C)C)[C@@H](C)O)[C@@H](C)CC)[C@@H](C)CC)C(=O)O	–	–	15	40
CC[C@H](C)[C@H](NC(=O)CNC(=O)[C@H](Cc1c[nH]c2ccccc12)NC(=O)[C@H](Cc1ccccc1)NC(=O)[C@H](CCSC)NC(=O)[C@H](CC(C)C)NC(=O)[C@H](CC(N)=O)NC(=O)[C@@H](NC(=O)[C@H](C)NC(=O)[C@H](CC(N)=O)NC(=O)[C@H](CCCCN)NC(=O)[C@@H](NC(=O)[C@H](CC(=O)O)NC(=O)[C@H](CC(N)=O)NC(=O)[C@H](CCC(=O)O)NC(=O)[C@H](CCCNC(=N)N)NC(=O)[C@H](Cc1cnc[nH]1)NC(=O)[C@H](CO)NC(=O)CCCCCNC(=O)[C@H](CC(C)C)NC(=O)[C@H](CCC(=O)O)NC(=O)[C@H](CCCNC(=N)N)NC(=O)[C@H](CO)NC(=O)[C@@H](NC(=O)[C@H](CCCCN)NC(=O)[C@H](CC(=O)O)NC(=O)[C@H](CO)NC(=O)[C@H](CC(C)C)NC(=O)[C@H](CC(C)C)NC(=O)[C@H](CCCNC(=N)N)NC(=O)CCCCCNC(=O)[C@H](CCCCN)NC(=O)[C@H](Cc1ccc(O)cc1)NC(=O)[C@@H](NC(=O)[C@H](Cc1ccc(O)cc1)NC(=O)[C@@H](NC(=O)[C@H](CCCCN)NC(=O)[C@H](Cc1ccccc1)NC(=O)[C@H](CCC(N)=O)NC(=O)[C@@H](N)CCSC)C(C)C)[C@@H](C)O)C(C)C)[C@@H](C)CC)[C@@H](C)CC)C(=O)O	–	–	5	10
